From ChEMBL document CHEMBL2434857, “Imidazopyridazines as potent inhibitors of Plasmodium falciparum calcium-dependent protein kinase 1 (PfCDPK1): Preparation and evaluation of pyrazole linked analogues” (Bioorg Med Chem Lett, 2013)
pEC50, pIC50: −log10 of the molar value. The source made the active and inactive calls.

Experiments:
[1] = Apparent permeability of the compound at 50 to 200 uM after 5 hrs by PAMPA; format: ADME
[2] = test system: Plasmodium falciparum; assay: Antiparasitic activity against Plasmodium falciparum assessed as parasite growth inhibition after 48 hrs by hydroethidine staining-based flow cytometric analysis; format: functional, organism-based
How it was run: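 Compounds diluted into 2% DMSO were added to cultured parasites 24 h post-invasion and incubated under static conditions. Cells were harvested 48 h later and stained for parasite DNA with hydroethidine for flow cytometry. Growth inhibition (%) = (1 − parasitaemia of treated culture / parasitaemia of control culture) × 100, and EC50 was derived from it.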

[3] = Lipophilicity, log D of the compound in octanol-phosphate buffered saline at 100 uM after 12 hrs by shake flask method; format: physicochemical
[4] = Inhibition of full length recombinant Plasmodium falciparum CDPK1 using MTIP as substrate assessed as amount of ATP remaining after 1 hr by luminescence assay
[5] = target: MAP kinase-interacting serine/threonine-protein kinase 1 (Homo sapiens) (UniProt Q9BUB5); assay: Inhibition of human MNK1 at 1 uM
[6] = target: Fibroblast growth factor receptor 1 (Homo sapiens) (UniProt P11362); assay: Inhibition of human FGFR1 at 1 uM
[7] = target: Receptor tyrosine-protein kinase erbB-4 (Homo sapiens) (UniProt Q15303); assay: Inhibition of human HER4 at 1 uM
[8] = species: Homo sapiens; assay: Inhibition of human VEGFR at 1 uM
[9] = target: Tyrosine-protein kinase Yes (Homo sapiens) (UniProt P07947); assay: Inhibition of human YES1 at 1 uM
[10] = target: Ephrin type-A receptor 2 (Homo sapiens) (UniProt P29317); assay: Inhibition of human EPHA2 at 1 uM
[11] = target: Tyrosine-protein kinase Lck (Homo sapiens) (UniProt P06239); assay: Inhibition of human LCK at 1 uM
[12] = target: Interleukin-1 receptor-associated kinase 4 (Homo sapiens) (UniProt Q9NWZ3); assay: Inhibition of human IRAK4 at 1 uM
[13] = target: Proto-oncogene tyrosine-protein kinase Src (Homo sapiens) (UniProt P12931); assay: Inhibition of human SRC at 1 uM
[14] = target: Mitogen-activated protein kinase kinase kinase 9 (Homo sapiens) (UniProt P80192); assay: Inhibition of human MLK1 at 1 uM
[15] = target: Mitogen-activated protein kinase kinase kinase 11 (Homo sapiens) (UniProt Q16584); assay: Inhibition of human MLK3 at 1 uM
[16] = target: Misshapen-like kinase 1 (Homo sapiens) (UniProt Q8N4C8); assay: Inhibition of human MINK1 at 1 uM
[17] = target: Mitogen-activated protein kinase kinase kinase kinase 2 (Homo sapiens) (UniProt Q12851); assay: Inhibition of human GCK at 1 uM
[18] = target: NUAK family SNF1-like kinase 1 (Homo sapiens) (UniProt O60285); assay: Inhibition of human NUAK1 at 1 uM
[19] = target: Serine/threonine-protein kinase pim-1 (Homo sapiens) (UniProt P11309); assay: Inhibition of human PIM1 at 1 uM
[20] = target: Serine/threonine-protein kinase Chk1 (Homo sapiens) (UniProt O14757); assay: Inhibition of human CHK1 at 1 uM
[21] = target: Serine/threonine-protein kinase Chk2 (Homo sapiens) (UniProt O96017); assay: Inhibition of human CHK2 at 1 uM
[22] = target: Aurora kinase B (Homo sapiens) (UniProt Q96GD4); assay: Inhibition of human Aurora kinase B at 1 uM
[23] = target: Ribosomal protein S6 kinase alpha-5 (Homo sapiens) (UniProt O75582); assay: Inhibition of human MSK1 at 1 uM
[24] = target: Myosin light chain kinase, smooth muscle (Homo sapiens) (UniProt Q15746); assay: Inhibition of human SmMLCK at 1 uM
[25] = target: Serine/threonine-protein kinase D1 (Homo sapiens) (UniProt Q15139); assay: Inhibition of human PKD1 at 1 uM
[26] = target: Serine/threonine-protein kinase N2 (Homo sapiens) (UniProt Q16513); assay: Inhibition of human PRK2 at 1 uM
[27] = target: Serine/threonine-protein kinase PAK 4 (Homo sapiens) (UniProt O96013); assay: Inhibition of human PAK4 at 1 uM
[28] = target: Dual specificity tyrosine-phosphorylation-regulated kinase 1A (Homo sapiens) (UniProt Q13627); assay: Inhibition of human DRYK1A at 1 uM
[29] = species: Homo sapiens; assay: Inhibition of human CK1 at 1 uM
[30] = target: Casein kinase II (Homo sapiens) (UniProt P67870+P68400+P19784); assay: Inhibition of human CK2 at 1 uM; format: protein-complex assay
[31] = target: MAP/microtubule affinity-regulating kinase 3 (Homo sapiens) (UniProt P27448); assay: Inhibition of human MARK3 at 1 uM
[32] = target: Serine/threonine-protein kinase BRSK2 (Homo sapiens) (UniProt Q8IWQ3); assay: Inhibition of human BRSK2 at 1 uM
[33] = target: Phosphorylase kinase (Homo sapiens) (UniProt P15735+P46020+P46019+Q93100+Q16816); assay: Inhibition of human PHK at 1 uM; format: protein-complex assay
[34] = target: Rho-associated protein kinase 2 (Homo sapiens) (UniProt O75116); assay: Inhibition of human ROCK2 at 1 uM
[35] = target: MAP kinase-interacting serine/threonine-protein kinase 2 (Homo sapiens) (UniProt Q9HBH9); assay: Inhibition of human MNK2 at 1 uM
[36] = target: Tyrosine-protein kinase BTK (Homo sapiens) (UniProt Q06187); assay: Inhibition of human BTK at 1 uM
[37] = target: Maternal embryonic leucine zipper kinase (Homo sapiens) (UniProt Q14680); assay: Inhibition of human MELK at 1 uM
[38] = target: Serine/threonine-protein kinase 3 (Homo sapiens) (UniProt Q13188); assay: Inhibition of human MST2 at 1 uM
[39] = target: Ribosomal protein S6 kinase alpha-1 (Homo sapiens) (UniProt Q15418); assay: Inhibition of human RSK1 at 1 uM

Receptor tyrosine-protein kinase erbB-4 (Homo sapiens), sequence (Q15303 whole entry): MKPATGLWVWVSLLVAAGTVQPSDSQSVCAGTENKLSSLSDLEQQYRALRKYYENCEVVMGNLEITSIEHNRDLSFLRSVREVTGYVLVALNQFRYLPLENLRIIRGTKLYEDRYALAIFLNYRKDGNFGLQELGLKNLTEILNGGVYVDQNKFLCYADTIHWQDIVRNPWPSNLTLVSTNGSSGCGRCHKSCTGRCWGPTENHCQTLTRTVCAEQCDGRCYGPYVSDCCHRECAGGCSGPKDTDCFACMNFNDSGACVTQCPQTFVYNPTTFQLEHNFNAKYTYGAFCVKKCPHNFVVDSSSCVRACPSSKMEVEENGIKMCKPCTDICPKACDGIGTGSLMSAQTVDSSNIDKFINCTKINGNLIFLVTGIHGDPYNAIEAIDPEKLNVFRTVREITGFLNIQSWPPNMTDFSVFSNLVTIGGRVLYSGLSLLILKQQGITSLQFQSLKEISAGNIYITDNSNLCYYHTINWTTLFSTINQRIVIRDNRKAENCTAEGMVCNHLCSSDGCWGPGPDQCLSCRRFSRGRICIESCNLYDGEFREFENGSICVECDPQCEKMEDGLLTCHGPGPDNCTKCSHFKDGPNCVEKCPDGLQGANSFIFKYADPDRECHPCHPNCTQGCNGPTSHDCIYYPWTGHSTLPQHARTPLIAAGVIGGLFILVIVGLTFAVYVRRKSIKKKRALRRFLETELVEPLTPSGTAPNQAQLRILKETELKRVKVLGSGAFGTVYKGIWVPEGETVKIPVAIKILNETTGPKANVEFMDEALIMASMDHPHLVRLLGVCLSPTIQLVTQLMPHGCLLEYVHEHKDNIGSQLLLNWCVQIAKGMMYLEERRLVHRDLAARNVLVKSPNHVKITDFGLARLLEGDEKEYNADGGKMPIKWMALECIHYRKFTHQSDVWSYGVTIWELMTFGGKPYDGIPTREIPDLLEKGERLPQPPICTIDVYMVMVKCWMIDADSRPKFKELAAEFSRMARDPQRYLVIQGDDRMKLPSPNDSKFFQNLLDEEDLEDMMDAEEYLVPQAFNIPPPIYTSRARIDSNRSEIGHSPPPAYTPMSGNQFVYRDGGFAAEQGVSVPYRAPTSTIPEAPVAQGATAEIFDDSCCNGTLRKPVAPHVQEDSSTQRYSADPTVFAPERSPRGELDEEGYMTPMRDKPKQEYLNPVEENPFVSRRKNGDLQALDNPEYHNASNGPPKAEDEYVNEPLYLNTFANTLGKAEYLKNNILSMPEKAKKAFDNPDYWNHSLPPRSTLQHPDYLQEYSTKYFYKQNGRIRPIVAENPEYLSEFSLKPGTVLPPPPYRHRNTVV
Misshapen-like kinase 1 (Homo sapiens), sequence (Q8N4C8 whole entry, looked up): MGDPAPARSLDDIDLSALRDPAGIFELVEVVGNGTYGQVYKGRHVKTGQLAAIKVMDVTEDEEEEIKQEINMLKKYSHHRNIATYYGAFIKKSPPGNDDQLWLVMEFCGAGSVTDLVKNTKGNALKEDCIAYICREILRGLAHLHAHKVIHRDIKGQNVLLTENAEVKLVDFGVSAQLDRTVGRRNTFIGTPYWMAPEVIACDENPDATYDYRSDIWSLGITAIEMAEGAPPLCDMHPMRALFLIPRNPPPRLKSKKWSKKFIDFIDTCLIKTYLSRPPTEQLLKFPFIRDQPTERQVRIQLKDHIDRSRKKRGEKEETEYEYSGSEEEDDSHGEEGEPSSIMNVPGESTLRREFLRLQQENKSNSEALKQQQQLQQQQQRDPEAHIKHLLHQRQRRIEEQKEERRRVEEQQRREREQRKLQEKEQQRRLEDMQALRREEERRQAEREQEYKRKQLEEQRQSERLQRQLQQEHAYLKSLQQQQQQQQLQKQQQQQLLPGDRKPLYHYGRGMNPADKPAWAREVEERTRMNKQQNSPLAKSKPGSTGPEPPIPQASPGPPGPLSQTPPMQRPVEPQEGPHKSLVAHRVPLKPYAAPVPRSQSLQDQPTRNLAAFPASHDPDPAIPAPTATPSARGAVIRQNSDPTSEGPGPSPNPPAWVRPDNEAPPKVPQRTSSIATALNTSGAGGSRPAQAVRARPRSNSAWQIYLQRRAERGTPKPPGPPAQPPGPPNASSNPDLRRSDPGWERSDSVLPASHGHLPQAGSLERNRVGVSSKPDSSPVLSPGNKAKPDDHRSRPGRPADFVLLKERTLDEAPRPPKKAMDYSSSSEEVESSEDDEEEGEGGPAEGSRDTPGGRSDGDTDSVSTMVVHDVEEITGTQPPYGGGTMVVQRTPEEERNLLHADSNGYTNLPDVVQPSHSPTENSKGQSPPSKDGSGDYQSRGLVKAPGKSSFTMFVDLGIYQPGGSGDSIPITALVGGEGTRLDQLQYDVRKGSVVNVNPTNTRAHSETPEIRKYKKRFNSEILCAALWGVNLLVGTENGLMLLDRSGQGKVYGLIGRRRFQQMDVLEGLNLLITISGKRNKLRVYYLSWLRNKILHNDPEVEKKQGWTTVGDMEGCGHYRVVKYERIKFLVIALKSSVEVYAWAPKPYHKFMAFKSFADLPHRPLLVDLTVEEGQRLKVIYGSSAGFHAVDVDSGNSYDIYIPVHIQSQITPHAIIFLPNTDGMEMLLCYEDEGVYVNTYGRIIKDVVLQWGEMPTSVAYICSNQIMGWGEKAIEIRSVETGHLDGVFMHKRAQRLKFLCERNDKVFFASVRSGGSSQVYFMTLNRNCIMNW
Serine/threonine-protein kinase pim-1 (Homo sapiens), sequence (P11309 whole entry, looked up): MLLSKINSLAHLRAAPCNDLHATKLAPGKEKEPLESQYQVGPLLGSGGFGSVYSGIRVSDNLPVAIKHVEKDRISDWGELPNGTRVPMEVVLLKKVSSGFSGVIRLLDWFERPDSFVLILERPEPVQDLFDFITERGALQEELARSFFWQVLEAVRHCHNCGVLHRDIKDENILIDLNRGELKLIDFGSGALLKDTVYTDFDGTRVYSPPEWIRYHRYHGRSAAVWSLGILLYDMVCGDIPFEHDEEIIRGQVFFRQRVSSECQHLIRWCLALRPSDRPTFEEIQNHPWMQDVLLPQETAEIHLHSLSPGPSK
Myosin light chain kinase, smooth muscle (Homo sapiens), sequence (Q15746 whole entry): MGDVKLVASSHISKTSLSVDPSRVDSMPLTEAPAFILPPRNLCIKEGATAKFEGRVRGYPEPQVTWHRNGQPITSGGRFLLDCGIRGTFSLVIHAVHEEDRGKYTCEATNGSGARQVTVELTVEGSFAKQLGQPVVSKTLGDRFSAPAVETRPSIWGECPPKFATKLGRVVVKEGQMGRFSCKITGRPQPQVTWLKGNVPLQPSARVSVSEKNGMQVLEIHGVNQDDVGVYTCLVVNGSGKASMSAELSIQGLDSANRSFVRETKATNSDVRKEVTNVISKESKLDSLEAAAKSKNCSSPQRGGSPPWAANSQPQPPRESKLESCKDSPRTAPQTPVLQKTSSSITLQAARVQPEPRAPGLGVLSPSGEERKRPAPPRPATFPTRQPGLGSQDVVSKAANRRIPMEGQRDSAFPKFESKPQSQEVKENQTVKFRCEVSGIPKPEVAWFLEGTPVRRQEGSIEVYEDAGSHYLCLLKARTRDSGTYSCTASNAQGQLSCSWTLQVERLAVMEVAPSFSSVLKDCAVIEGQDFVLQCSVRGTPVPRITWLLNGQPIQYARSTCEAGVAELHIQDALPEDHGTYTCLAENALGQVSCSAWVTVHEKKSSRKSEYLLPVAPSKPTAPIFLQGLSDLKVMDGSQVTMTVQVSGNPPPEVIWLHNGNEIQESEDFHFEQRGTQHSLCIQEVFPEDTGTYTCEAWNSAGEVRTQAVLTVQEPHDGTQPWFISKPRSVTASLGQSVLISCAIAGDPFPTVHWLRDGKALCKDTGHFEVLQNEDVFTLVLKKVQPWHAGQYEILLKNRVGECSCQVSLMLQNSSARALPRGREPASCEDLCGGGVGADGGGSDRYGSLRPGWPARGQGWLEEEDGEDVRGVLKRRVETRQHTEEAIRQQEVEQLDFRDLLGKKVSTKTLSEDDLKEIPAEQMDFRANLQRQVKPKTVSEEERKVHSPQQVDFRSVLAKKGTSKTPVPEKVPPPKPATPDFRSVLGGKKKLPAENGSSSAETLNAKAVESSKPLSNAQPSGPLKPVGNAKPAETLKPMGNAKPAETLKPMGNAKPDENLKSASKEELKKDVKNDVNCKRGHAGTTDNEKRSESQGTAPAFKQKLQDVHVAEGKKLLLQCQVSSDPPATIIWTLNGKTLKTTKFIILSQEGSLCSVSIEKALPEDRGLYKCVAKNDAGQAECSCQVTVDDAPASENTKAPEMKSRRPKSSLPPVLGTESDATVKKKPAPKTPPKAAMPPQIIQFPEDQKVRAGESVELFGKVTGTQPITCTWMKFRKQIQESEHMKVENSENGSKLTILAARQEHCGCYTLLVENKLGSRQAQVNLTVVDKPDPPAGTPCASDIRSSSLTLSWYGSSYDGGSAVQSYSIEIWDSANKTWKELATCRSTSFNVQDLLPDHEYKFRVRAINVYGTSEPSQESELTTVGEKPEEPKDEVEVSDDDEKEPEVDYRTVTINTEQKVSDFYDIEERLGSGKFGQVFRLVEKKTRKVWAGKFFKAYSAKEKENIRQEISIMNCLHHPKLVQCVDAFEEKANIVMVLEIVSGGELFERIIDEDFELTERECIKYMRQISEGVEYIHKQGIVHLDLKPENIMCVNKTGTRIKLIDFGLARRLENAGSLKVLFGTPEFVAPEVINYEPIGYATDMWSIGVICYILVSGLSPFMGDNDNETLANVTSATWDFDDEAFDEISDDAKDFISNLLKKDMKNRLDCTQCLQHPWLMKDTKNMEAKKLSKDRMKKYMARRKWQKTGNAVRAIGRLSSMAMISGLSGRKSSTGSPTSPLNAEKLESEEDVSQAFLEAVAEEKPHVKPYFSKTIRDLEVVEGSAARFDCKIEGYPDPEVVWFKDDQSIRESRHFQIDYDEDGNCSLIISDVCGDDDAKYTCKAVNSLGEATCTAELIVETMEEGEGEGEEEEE

CN1CCC(Nc2ccc3ncc(-c4cnn(-c5cccc(F)c5)c4)n3n2)CC1
11 ×10⁻⁶ cm/s: Papp at 5 h, up to 200 µM [1]
3.1: logD at 12 h, 100 µM [3]
6.40: pEC50 [2]
7.70: pIC50 [4]

CN1CCC(Nc2ccc3ncc(-c4cnn(Cc5ccccc5F)c4)n3n2)CC1
6.48: pIC50 [4]
3: logD at 12 h, 100 µM [3]

CN1CCC(Nc2ccc3ncc(-c4cnn(C5CCCC5)c4)n3n2)CC1
5.70: pIC50 [4]

CN1CCC(Nc2ccc3ncc(-c4cnn(-c5ccc(F)cn5)c4)n3n2)CC1
2.9: logD at 12 h, 100 µM [3]

Cc1cc(F)ccc1-n1cc(-c2cnc3ccc(NC4CCN(C)CC4)nn23)cn1
2.9: logD at 12 h, 100 µM [3]

c1ccc(-n2cc(-c3cnc4ccc(NC5CCNCC5)nn34)cn2)cc1
active: inhibition [5] | inhibition [6] | inhibition [7] | inhibition [8] | inhibition [9] | inhibition [10] | inhibition [11] | inhibition [12] | inhibition [13] | inhibition [14] | inhibition [15] | inhibition [16] | inhibition [17] | inhibition [18] | inhibition [19] | inhibition [20] | inhibition [21] | inhibition [22] | inhibition [23] | inhibition [24] | inhibition [25] | inhibition [26]

CN1CCC(Nc2ccc3ncc(-c4cnn(-c5ccc(F)cc5)c4)n3n2)CC1
7.35: pIC50 [4]
6.25: pEC50 [2]
2.8: logD at 12 h, 100 µM [3]

CN1CCC(Nc2ccc3ncc(-c4cnn(-c5ccc(F)cc5F)c4)n3n2)CC1
2.9: logD at 12 h, 100 µM [3]

CN1CCC(Nc2ccc3ncc(-c4cnn(-c5ncccc5F)c4)n3n2)CC1
2.9: logD at 12 h, 100 µM [3]

CN1CCC(Nc2ccc3ncc(-c4cnn(-c5ccc(C#N)cc5)c4)n3n2)CC1
active: inhibition [27] | inhibition [28] | inhibition [29] | inhibition [30] | inhibition [31] | inhibition [32] | inhibition [33] | inhibition [34] | inhibition [35] | inhibition [36] | inhibition [37] | inhibition [38] | inhibition [39] | inhibition [5] | inhibition [7] | inhibition [8] | inhibition [9] | inhibition [10] | inhibition [12] | inhibition [13] | inhibition [14] | inhibition [15] | inhibition [16] | inhibition [17] | inhibition [18] | inhibition [19] | inhibition [20] | inhibition [24] | inhibition [26]

CN1CCC(Nc2ccc3ncc(-c4cnn(-c5ccccc5)c4)n3n2)CC1
7.15: pIC50 [4]
